From ChEMBL document CHEMBL1149565, “Identification of a novel series of benzimidazoles as potent and selective antagonists of the human melanocortin-4 receptor” (Bioorg Med Chem Lett, 2007)
Activity calls are given as the source filed them. The rule behind the calls is not given here.

How the values were obtained:
[1] = target: T1, Melanocortin receptor 4 (Homo sapiens, UniProt P32245); experiment: Displacement of [125I]NDP-alphaMSH from human melanocortin 4 receptor expressed in CHOK1 cells; type: cell-based, CHO-K1
Procedure, shortened: (§1)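 Membranes from CHO-K1 cells stably expressing human MC1, MC3, MC4 or MC5 receptor, 1–10 µg protein/well, in 50 mM Tris-HCl pH 7.4 with 0.2% BSA, 5 mM MgCl2, 1 mM CaCl2, 0.1 mg/mL bacitracin. Incubated with increasing test compound and 0.1–0.3 nM [125I]NDP-α-MSH, 90–120 min at 37 °C depending on subtype. Filtration on PEI-presoaked GF/C filters, cold buffer washes, radioactivity counted; nonlinear regression; three independent measurements.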

[2] = target: T1, Melanocortin receptor 4; experiment: Agonist activity at human melanocortin 4 receptor expressed in CHOK1 cells assessed as stimulation of cAMP production at 10 uM; type: functional, cell-based; details: CHO-K1
Procedure, shortened: (§2)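 CHO-K1 cells stably expressing human MC4 receptor, suspended in RPMI 1640 with 0.5 mM IBMX and 0.2% protein cocktail, 7000 cells/well on anti-cAMP antibody-coated electrode plates. NDP-α-MSH concentration–response run with increasing test compound concentrations (agonist check at 10 µM alone), 40 min at 37 °C. Cells lysed, 2.5 nM ruthenium-labelled cAMP added, 90 min, then electrochemiluminescence read-out. Nonlinear regression; KB by Schild regression, logarithmic mean of three independent measurements.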

[3] = target: T1, Melanocortin receptor 4; experiment: Antagonist activity at human melanocortin 4 receptor expressed in CHOK1 cells assessed as inhibition of NDP-alpha-MSH-stimulated cAMP production; type: functional, cell-based; details: CHO-K1; procedure, shortened: as §2
[4] = Ratio of drug level in brain to blood in Sprague-Dawley rat at 4.5 umol/kg, iv; type: ADME, tissue-based; details: read-out: Ratio AUC
Procedure, shortened: (§3)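 Fed male Sprague–Dawley rats, three per time point, given 4.5 µmol/kg intravenously via penile vein in 1 ml/kg 10% DMA/90% propanediol. Under deep isoflurane anaesthesia, blood taken from vena cava at 1, 15, 30, 60, 90 and 120 min, centrifuged 2000g, 15 min, 4 °C. Plasma and brain levels measured; brain/blood ratio from AUC.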

[5] = Half life in Sprague-Dawley rat at 4.5 umol/kg, iv; type: ADME, organism-based; details: in vivo; procedure, shortened: as §3
[6] = target: Melanocyte-stimulating hormone receptor (Homo sapiens, UniProt Q01726); experiment: Displacement of [125I]NDP-alphaMSH from human melanocortin 1 receptor expressed in CHOK1 cells; type: cell-based, CHO-K1; procedure, shortened: as §1
[7] = target: Melanocortin receptor 3 (Homo sapiens, UniProt P41968); experiment: Displacement of [125I]NDP-alphaMSH from human melanocortin 3 receptor expressed in CHOK1 cells; type: cell-based, CHO-K1; procedure, shortened: as §1
[8] = target: Melanocortin receptor 5 (Homo sapiens, UniProt P33032); experiment: Displacement of [125I]NDP-alphaMSH from human melanocortin 5 receptor expressed in CHOK1 cells; type: cell-based, CHO-K1; procedure, shortened: as §1
[9] = target: Melanocortin receptor (M3 and M4) (Homo sapiens) (UniProt P32245+P41968); experiment: Selectivity for human MC4R over human MC3R; type: protein assay

Melanocyte-stimulating hormone receptor, sequence (Q01726 whole entry): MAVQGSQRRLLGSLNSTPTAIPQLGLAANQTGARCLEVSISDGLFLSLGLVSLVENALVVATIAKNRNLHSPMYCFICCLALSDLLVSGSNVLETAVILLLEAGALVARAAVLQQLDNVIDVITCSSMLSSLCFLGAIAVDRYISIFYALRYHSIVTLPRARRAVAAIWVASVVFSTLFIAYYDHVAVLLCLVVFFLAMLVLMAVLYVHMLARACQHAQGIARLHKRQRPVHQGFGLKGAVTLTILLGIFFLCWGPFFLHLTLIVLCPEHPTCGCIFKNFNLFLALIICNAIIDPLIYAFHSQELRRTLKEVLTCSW
Melanocortin receptor 5, sequence (P33032 whole entry): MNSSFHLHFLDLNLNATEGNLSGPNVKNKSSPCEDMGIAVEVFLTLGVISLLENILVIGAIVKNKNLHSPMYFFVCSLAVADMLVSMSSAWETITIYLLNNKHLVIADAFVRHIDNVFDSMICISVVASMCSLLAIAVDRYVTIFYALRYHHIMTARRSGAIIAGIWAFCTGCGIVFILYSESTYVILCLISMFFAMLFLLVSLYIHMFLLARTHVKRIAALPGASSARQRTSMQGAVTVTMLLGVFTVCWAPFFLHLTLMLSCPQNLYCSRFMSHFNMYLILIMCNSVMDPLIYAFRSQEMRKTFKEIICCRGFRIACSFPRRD
Melanocortin receptor 3, sequence (P41968 whole entry): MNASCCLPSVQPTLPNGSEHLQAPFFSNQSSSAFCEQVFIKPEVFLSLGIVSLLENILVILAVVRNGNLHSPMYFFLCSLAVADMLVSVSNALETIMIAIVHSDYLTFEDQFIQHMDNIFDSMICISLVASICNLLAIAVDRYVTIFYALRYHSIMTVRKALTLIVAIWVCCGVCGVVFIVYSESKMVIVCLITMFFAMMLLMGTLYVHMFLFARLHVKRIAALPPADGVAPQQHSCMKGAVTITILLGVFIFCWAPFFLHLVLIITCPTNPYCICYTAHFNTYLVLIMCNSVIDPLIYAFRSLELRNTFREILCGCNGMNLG
T1 sequence (P32245 whole entry): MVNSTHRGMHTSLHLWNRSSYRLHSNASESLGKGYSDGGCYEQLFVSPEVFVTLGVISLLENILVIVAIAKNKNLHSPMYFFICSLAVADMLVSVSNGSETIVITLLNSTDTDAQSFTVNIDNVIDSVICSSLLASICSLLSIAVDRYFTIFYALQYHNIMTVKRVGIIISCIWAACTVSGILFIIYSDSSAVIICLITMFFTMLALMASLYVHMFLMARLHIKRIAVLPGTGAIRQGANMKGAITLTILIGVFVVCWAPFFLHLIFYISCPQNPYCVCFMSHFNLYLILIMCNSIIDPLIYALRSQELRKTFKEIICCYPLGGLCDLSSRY

Row | Ki ([1]; read-out: Ki) [nM] | Compound | other results
1 | 78 | COCCNc1nc2ccc(C(=O)N(CCC(C)C)CCC(C)C)cc2n1CCCN1CCCCC1 | 
2 | 37 | COc1ccc(-c2nc3ccc(C(=O)N(CCC(C)C)CCC(C)C)cc3n2CCCN2CCCCC2)cc1 | 
3 | 1.7 | CC(C)CCN(CCC(C)C)C(=O)c1ccc2nc(Nc3ccc(C(=O)c4ccccc4)cc3)n(CCCN3CCCCC3)c2c1 | 
4 | 7.3 | CC(C)CCN(CCC(C)C)C(=O)c1ccc2nc(Nc3ccccc3)n(CCCN3CCCCC3)c2c1 | 
5 | 2 | CC(=O)c1ccc(Nc2nc3ccc(C(=O)N(CCC(C)C)CCC(C)C)cc3n2CCCN2CCCCC2)cc1 | Activity [2]: inactive; Kb [3]: 77 nM; Kp [4]: 2.9; half-life [5]: 5 h; Ki [6]: 5200 nM; Ki [7]: 400 nM; Ki [8]: 2200 nM
6 | 7.5 | CC(C)CCN(CCC(C)C)C(=O)c1ccc2nc(Nc3ccc(Br)cc3)n(CCCN3CCCCC3)c2c1 | 
7 | 2.9 | CC(C)CCN(CCC(C)C)C(=O)c1ccc2nc(-c3cc4ccccc4s3)n(CCCN3CCCCC3)c2c1 | 
8 | 3.3 | CNC(=O)c1ccc(Nc2nc3ccc(C(=O)N(CCC(C)C)CCC(C)C)cc3n2CCCN2CCCCC2)cc1 | Activity [2]: inactive; Kb [3]: 3.2 nM; Ki [6]: 9300 nM; Ki [7]: 130 nM; Ki [8]: 880 nM; Fold change [9]: 40
9 | 420 | COc1cc(Nc2nc3ccc(C(=O)N(CCC(C)C)CCC(C)C)cc3n2CCCN)cc(OC)c1OC | 
10 | 3.2 | CC(C)CCN(CCC(C)C)C(=O)c1ccc2nc(-c3cn(C)c4ccccc34)n(CCCN3CCCCC3)c2c1 | 
11 | 2.7 | CCC(=O)c1ccc(Nc2nc3ccc(C(=O)N(CCC(C)C)CCC(C)C)cc3n2CCCN2CCCCC2)cc1 | 
12 | 730 | CC(=O)c1ccc(Nc2nc3ccc(C(=O)N(CCC(C)C)CCC(C)C)cc3n2CC(C)(C)CN(C)C)cc1 | 
13 | 5.2 | CC(C)CCN(CCC(C)C)C(=O)c1ccc2nc(Nc3ccc(-c4ccccc4)cc3)n(CCCN3CCCCC3)c2c1 | 
14 | 28 | COc1ccc(Cc2nc3ccc(C(=O)N(CCC(C)C)CCC(C)C)cc3n2CCCN2CCCCC2)cc1 | 
15 | 4.9 | CC(=O)c1ccc(Nc2nc3ccc(C(=O)N(CCC(C)C)CCC(C)C)cc3n2CCCN2CCCC2)cc1 | 
16 | 14 | CC(C)CCN(CCC(C)C)C(=O)c1ccc2nc(Nc3cccc4[nH]ccc34)n(CCCN3CCCCC3)c2c1 | 
17 | 7 | CC(C)CCN(CCC(C)C)C(=O)c1ccc2nc(-c3c[nH]c4ccccc34)n(CCCN3CCCCC3)c2c1 | 
18 | 60 | CC(=O)c1ccc(Nc2nc3ccc(C(=O)N(CCC(C)C)CCC(C)C)cc3n2CCCN)cc1 | 
19 | 33 | CC(C)CCN(CCC(C)C)C(=O)c1ccc2nc(Nc3ccsc3)n(CCCN3CCCCC3)c2c1 | 
20 | 2.1 | CC(C)CCN(CCC(C)C)C(=O)c1ccc2nc(Nc3ccc(Oc4ccccc4)cc3)n(CCCN3CCCCC3)c2c1 | 
21 | 220 | CC(=O)c1ccc(Nc2nc3ccc(C(=O)N(CCC(C)C)CCC(C)C)cc3n2CCN)cc1 | 
22 | 4.5 | CC(=O)c1cccc(Nc2nc3ccc(C(=O)N(CCC(C)C)CCC(C)C)cc3n2CCCN2CCCCC2)c1 | 
23 | 8.8 | CC(C)CCN(CCC(C)C)C(=O)c1ccc2nc(Nc3ccc(Cl)cc3)n(CCCN3CCCCC3)c2c1 | 
24 | 110 | CC(=O)c1ccccc1Nc1nc2ccc(C(=O)N(CCC(C)C)CCC(C)C)cc2n1CCCN1CCCCC1 | 
25 | 1000 | CCCCN(CCCC)C(=O)c1ccc2nc(Nc3cc(OC)c(OC)c(OC)c3)n(CCCN)c2c1 | 
26 | 8.3 | CC(C)CCN(CCC(C)C)C(=O)c1ccc2nc(Nc3ccc(F)cc3)n(CCCN3CCCCC3)c2c1 | 

Row | Ki ([1]; read-out: Ki) [nM] | Compound | other results
27 | 2300 | CC(=O)c1ccc(Nc2nc3ccc(C(=O)N(CCC(C)C)CCC(C)C)cc3n2CCCO)cc1 | 
28 | 5 | COc1ccc(Nc2nc3ccc(C(=O)N(CCC(C)C)CCC(C)C)cc3n2CCCN2CCCCC2)cc1 | 
29 | > 10000 | CC(=O)c1ccc(Nc2nc3ccc(C(=O)N(CCC(C)C)CCC(C)C)cc3n2CCCNC(=O)OC(C)(C)C)cc1 | Ki ([1]; read-out: Log Ki (converted)): 85100 nM
30 | 31 | CC(=O)NCCNc1nc2ccc(C(=O)N(CCC(C)C)CCC(C)C)cc2n1CCCN1CCCCC1 | 
31 | 130 | CC(=O)c1ccc(Nc2nc3ccc(C(=O)N(CCC(C)C)CCC(C)C)cc3n2CCCCN)cc1 | 
32 | 20 | CC(=O)c1ccc(-c2nc3ccc(C(=O)N(CCC(C)C)CCC(C)C)cc3n2CCCN2CCCCC2)cc1 | 
33 | 12 | CC(=O)c1ccc(Nc2nc3ccc(C(=O)N(CCC(C)C)CCC(C)C)cc3n2CCCN(C)C)cc1 | 
34 | 5.8 | CC(=O)c1ccc(CNc2nc3ccc(C(=O)N(CCC(C)C)CCC(C)C)cc3n2CCCN2CCCCC2)cc1 | 
35 | 18 | CC(C)CCN(CCC(C)C)C(=O)c1ccc2nc(NCc3ccccc3)n(CCCN3CCCCC3)c2c1 | 
36 | 33 | CC(=O)c1ccc(Nc2nc3ccc(C(=O)N(CCC(C)C)CCC(C)C)cc3n2CCCN2CCOCC2)cc1 | 
37 | 3.7 | CC(=O)Nc1ccc(Nc2nc3ccc(C(=O)N(CCC(C)C)CCC(C)C)cc3n2CCCN2CCCCC2)cc1 | 
38 | 9.7 | CC(C)CCN(CCC(C)C)C(=O)c1ccc2nc(Nc3ccc(N4CCCCC4)cc3)n(CCCN3CCCCC3)c2c1 | 
39 | 51 | CNCCCn1c(Nc2ccc(C(C)=O)cc2)nc2ccc(C(=O)N(CCC(C)C)CCC(C)C)cc21 | 
40 | 0.9 | COC(=O)c1ccc(Nc2nc3ccc(C(=O)N(CCC(C)C)CCC(C)C)cc3n2CCCN2CCCCC2)cc1 | 
41 | 7.9 | CCN(CC)CCCn1c(Nc2ccc(C(C)=O)cc2)nc2ccc(C(=O)N(CCC(C)C)CCC(C)C)cc21 | 
42 | 45 | CC(=O)c1ccc(Nc2nc3ccc(C(=O)N(CCC(C)C)CCC(C)C)cc3n2CCCN2CCN(C)CC2)cc1 | 
43 | 11000 | COc1cc(Nc2nc3ccc(C(=O)N(CC(C)C)CC(C)C)cc3n2CCCN)cc(OC)c1OC | Ki ([1]; read-out: Log Ki (converted)): 11700 nM
44 | 4.2 | CC(C)CCN(CCC(C)C)C(=O)c1ccc2nc(Nc3cccnc3)n(CCCN3CCCCC3)c2c1 | 
45 | 45 | COC(=O)c1ccc(-c2nc3ccc(C(=O)N(CCC(C)C)CCC(C)C)cc3n2CCCN2CCCCC2)cc1 | 
46 | 640 | CCCCCN(CCCCC)C(=O)c1ccc2nc(Nc3cc(OC)c(OC)c(OC)c3)n(CCCN)c2c1 | 
47 | 770 | CC(=O)c1ccc(Nc2nc3ccc(C(=O)N(CC(C)C)CC(C)C)cc3n2CCCN)cc1 | 
48 | 3.9 | CC(=O)c1ccc(Cc2nc3ccc(C(=O)N(CCC(C)C)CCC(C)C)cc3n2CCCN2CCCCC2)cc1 | Activity [2]: inactive; Kb [3]: 14 nM; Ki [6]: > 10000 nM; Ki [7]: 4500 nM; Ki [8]: 5900 nM
49 | 17000 | CCCN(CCC)C(=O)c1ccc2nc(Nc3cc(OC)c(OC)c(OC)c3)n(CCCN)c2c1 | Ki ([1]; read-out: Log Ki (converted)): 17800 nM
50 | 6.5 | CC(C)CCN(CCC(C)C)C(=O)c1ccc2nc(Nc3ccc(C(N)=O)cc3)n(CCCN3CCCCC3)c2c1 | 
51 | 2.2 | CC(C)CCN(CCC(C)C)C(=O)c1ccc2nc(Nc3ccc([N+](=O)[O-])cc3)n(CCCN3CCCCC3)c2c1 | 
52 | 50 | CC(=O)c1ccc(Nc2nc3ccc(C(=O)N(CCC(C)C)CCC(C)C)cc3n2C2CCN(C)CC2)cc1 | 

Row | Compound | Ki ([1]; read-out: Ki) [nM] | other results
53 | COc1ccc(C(=O)c2nc3ccc(C(=O)N(CCC(C)C)CCC(C)C)cc3n2CCCN2CCCCC2)cc1 | 0.96 | Activity [2]: inactive; Kb [3]: 44 nM; Ki [6]: 7500 nM; Ki [7]: 540 nM; Ki [8]: 1600 nM; Fold change [9]: 40
